Assay results as given in ChEMBL document CHEMBL3739303, “Targeting the Src Homology 2 (SH2) Domain of Signal Transducer and Activator of Transcription 6 (STAT6) with Cell-Permeable, Phosphatase-Stable Phosphopeptide Mimics Potently Inhibits Tyr641 Phosphorylation and Transcriptional Activity” (J Med Chem, 2015).
Calls of active or inactive are those of the source. The rule behind the calls is not given here.

Legend:
[1] = target: RAC-alpha serine/threonine-protein kinase (Homo sapiens) (UniProt P31749); test: Inhibition of EGF-induced AKT phosphorylation at S473 in human MDA-MB-468 cells at 100 nM incubated for 2 hrs followed by stimulation with EGF for 1 hr by Western blot assay; assay type: cell-based
Sequence of RAC-alpha serine/threonine-protein kinase (Homo sapiens) (P31749 whole entry): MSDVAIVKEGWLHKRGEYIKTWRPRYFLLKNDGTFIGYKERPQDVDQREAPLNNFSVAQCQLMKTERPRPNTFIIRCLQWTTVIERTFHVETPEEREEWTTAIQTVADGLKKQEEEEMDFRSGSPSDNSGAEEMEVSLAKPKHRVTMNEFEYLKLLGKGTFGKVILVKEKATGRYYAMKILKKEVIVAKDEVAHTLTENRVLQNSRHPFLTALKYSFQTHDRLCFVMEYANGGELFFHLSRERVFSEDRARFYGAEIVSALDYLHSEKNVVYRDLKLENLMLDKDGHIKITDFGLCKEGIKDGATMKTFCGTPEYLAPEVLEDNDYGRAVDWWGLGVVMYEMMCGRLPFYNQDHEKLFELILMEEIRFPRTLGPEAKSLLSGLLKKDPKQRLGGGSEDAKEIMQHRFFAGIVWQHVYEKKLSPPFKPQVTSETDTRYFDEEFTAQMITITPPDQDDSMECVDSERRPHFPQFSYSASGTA

[2] = Cytotoxicity against human BEAS2B cells assessed as cell viability after 72 hrs by MTS assay; assay type: cell-based; conditions: beas-2b
Outline: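 Beas-2B seeded at 2000 cells/well; 10 mM DMSO stocks serially diluted in DMSO and equal amounts added to cultures; 72 h at 37 °C; medium replaced by 1:5 MTS/PBS, 1 h further incubation; viable cells read as optical density at 490 nm.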

[3] = target: Signal transducer and activator of transcription 3 (Mus musculus) (UniProt P42227); test: Inhibition of IL6-induced STAT3 phosphorylation at S727 in CD4+ T lymphocytes isolated from C57BL/6J mouse preincubated for 2 hrs followed by activation with plate-bound anti-CD3/anti-CD28 for 15 mins by Western blot analysis
Sequence of Signal transducer and activator of transcription 3 (Mus musculus) (P42227 whole entry): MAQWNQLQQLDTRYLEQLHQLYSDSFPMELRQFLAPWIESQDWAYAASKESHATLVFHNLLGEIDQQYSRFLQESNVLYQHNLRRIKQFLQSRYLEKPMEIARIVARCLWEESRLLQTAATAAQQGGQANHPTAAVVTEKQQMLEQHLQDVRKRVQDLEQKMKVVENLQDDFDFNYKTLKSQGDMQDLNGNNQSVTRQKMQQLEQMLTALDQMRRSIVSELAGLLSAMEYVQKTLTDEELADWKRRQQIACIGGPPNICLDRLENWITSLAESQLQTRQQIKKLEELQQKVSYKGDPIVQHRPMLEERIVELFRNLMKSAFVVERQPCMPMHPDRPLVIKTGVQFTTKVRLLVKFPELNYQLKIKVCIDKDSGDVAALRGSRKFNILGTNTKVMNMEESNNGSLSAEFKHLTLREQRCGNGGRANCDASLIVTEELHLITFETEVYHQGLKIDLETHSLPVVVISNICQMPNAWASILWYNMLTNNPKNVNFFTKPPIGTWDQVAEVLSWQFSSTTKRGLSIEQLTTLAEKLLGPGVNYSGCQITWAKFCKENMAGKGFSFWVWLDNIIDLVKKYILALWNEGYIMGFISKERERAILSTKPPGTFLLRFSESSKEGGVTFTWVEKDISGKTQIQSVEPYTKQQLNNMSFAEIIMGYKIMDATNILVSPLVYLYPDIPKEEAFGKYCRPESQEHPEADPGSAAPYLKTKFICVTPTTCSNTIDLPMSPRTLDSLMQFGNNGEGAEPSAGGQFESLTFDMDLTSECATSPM

[4] = target: T1, Signal transducer and transcription activator 6 (Mus musculus) (UniProt P52633); test: Inhibition of IL4-induced STAT6 phosphorylation at Y641 in CD4+ T lymphocytes isolated from C57BL/6J mouse preincubated for 2 hrs followed by activation with plate-bound anti-CD3/anti-CD28 and IL4 for 15 mins by Western blot analysis; assay type: cell-based
T1 sequence (whole entry): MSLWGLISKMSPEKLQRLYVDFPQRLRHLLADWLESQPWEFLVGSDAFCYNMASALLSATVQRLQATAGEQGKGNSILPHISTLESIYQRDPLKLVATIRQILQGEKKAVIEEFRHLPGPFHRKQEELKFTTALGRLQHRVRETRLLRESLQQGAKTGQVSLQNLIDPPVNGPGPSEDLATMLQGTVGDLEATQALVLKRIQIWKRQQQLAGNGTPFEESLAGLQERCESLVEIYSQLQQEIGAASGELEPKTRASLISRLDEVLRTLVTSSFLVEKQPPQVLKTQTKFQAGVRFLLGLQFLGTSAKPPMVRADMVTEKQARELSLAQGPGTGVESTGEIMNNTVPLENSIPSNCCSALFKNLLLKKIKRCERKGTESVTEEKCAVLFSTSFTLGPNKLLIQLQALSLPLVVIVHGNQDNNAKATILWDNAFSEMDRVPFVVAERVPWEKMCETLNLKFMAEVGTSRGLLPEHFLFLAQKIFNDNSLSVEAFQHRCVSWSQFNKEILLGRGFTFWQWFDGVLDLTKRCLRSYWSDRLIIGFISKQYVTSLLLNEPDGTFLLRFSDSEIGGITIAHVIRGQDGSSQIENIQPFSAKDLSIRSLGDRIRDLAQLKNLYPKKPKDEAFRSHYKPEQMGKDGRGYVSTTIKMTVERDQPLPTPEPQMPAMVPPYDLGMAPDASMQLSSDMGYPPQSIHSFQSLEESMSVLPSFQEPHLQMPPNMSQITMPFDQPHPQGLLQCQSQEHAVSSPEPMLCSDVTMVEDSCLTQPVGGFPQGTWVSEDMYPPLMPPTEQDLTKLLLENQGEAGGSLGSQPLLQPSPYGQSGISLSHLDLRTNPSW
Outline: (§1)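 CD4+ T cells from C57BL/6J mice, sorted by AutoMACS; activated 15 min with plate-bound anti-CD3 and/or anti-CD28 with IL-2, IL-6 or IL-4; lysed with protease inhibitors plus 10 mM NaF and 1 mM Na3VO4; Bradford-normalised immunoblots for pSTAT1 (Tyr701), pSTAT5 (Tyr694), pSTAT6 (Tyr641) and total STATs.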

[5] = target: T2, Signal transducer and activator of transcription 1 (Mus musculus) (UniProt P42225); test: Inhibition of IL6-induced STAT1 phosphorylation at Y701 in CD4+ T lymphocytes isolated from C57BL/6J mouse preincubated for 2 hrs followed by activation with plate-bound anti-CD3/anti-CD28 and IL6 for 15 mins by Western blot analysis; assay type: cell-based; outline: as §1
T2 sequence (whole entry): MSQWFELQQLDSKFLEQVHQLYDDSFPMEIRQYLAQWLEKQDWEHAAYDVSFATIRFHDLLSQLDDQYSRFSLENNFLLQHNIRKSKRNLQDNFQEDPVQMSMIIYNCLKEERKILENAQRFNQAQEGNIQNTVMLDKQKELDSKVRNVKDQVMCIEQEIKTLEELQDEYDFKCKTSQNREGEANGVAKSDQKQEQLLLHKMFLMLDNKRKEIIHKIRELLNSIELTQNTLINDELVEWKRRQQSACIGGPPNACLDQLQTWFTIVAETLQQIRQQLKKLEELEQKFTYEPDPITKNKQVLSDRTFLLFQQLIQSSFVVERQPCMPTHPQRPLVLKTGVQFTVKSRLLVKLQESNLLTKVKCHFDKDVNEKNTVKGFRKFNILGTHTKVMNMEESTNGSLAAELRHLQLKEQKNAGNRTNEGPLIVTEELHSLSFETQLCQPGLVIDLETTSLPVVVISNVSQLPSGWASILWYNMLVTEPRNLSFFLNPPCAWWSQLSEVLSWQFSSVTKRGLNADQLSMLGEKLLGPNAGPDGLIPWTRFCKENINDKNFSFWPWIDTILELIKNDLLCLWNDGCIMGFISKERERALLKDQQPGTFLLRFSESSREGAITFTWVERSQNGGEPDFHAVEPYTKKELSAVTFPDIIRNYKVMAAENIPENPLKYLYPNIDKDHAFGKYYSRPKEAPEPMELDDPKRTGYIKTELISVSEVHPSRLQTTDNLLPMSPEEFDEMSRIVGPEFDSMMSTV

[6] = target: T3, Signal transducer and activator of transcription 6 (Homo sapiens) (UniProt P42226); test: Inhibition of IL4-induced STAT6 phosphorylation at tyrosine 641 in human Beas-2B cells at 0.05 to 5 uM incubated for 2 hrs followed by stimulation with IL4 for 1 hr by Western blot assay; assay type: cell-based
T3 sequence (whole entry): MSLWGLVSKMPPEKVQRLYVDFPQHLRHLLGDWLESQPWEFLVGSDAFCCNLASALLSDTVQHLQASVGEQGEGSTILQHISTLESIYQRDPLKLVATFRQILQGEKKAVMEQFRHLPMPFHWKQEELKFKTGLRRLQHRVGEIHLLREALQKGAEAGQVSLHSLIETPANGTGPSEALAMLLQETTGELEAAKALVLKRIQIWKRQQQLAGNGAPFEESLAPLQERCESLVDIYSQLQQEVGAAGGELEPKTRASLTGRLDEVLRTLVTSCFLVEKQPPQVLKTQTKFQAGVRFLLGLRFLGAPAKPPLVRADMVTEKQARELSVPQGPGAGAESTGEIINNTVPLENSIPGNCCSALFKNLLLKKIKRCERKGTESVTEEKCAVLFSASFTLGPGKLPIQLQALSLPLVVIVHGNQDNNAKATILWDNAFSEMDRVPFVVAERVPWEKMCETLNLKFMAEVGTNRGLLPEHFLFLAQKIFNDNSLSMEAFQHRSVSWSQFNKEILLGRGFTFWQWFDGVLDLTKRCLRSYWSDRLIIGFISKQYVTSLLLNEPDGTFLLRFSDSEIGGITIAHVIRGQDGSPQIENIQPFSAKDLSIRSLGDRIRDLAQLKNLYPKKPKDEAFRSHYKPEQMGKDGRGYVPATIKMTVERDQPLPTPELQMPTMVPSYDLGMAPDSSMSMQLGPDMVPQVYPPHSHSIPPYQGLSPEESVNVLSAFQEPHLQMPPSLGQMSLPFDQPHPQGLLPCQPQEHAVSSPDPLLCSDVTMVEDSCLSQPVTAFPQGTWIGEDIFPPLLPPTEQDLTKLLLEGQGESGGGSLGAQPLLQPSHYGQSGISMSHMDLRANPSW
Outline: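 Beas-2B seeded at 3.0 × 10^5 cells/well the day before; prodrugs from DMSO stocks added to final concentrations for 2 h, then IL-4 (2 ng/mL) for 1 h. PBS-washed cells lysed with PMSF, protein by modified Lowry; blots blocked in 3% BSA/TBST, probed for pSTAT6 (Tyr641), stripped and reprobed for total STAT6; ECL on X-ray film.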

Mus musculus = organism: Mus musculus; test: Inhibition of IL2-induced STAT5 phosphorylation at Y694 in CD4+ T lymphocytes isolated from C57BL/6J mouse at 0.5 to 5 uM preincubated for 2 hrs followed by activation with plate-bound anti-CD3/anti-CD28 and IL2 for 15 mins by Western blot analysis; assay type: cell-based; outline: as §1

inhibition [1]: Active
inhibition [3]: inactive
inhibition [4]: Active
inhibition [5]: inactive
inhibition [6]: Active
SMILES: CC(C)(C)C(=O)OCOP(=O)(OCOC(=O)C(C)(C)C)C(F)(F)c1ccc(/C=C/C(=O)N[C@H](C(=O)N2CCC[C@H]2C(=O)Nc2ccccc2)C(C)(C)C)cc1
Activity [2]: Toxic
inhibition (Mus musculus): inactive
